Source: PubChem BioAssay
KCNK3 block: human KCNK3 channel inhibition, primary screen; O14649; CHO-KCNK3 thallium flux, FluxOR fluorescence; hits give low values; B-score at 10 µM; 0.84% of 340,000 active; AID 602410;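 active means B-score under library mean minus 4 SD, starting fluorescence ratio at most library mean plus 5 SD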;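 further: more negative B-score means stronger inhibition of thallium flux through KCNK3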
KCNK9 block: blocks the human KCNK9 two-pore domain potassium channel | HEK293 KCNK9, FluxOR thallium flux fluorescence; hits give low values | 1.2% of 310,000 active | Q9NPC2 | B-score at 10 µM;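 active means ratio B-score over 3 SD below the library mean, with starting fluorescence within 5 SD of its mean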;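 further: negative B-score means less thallium flux so channel inhibition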
Kir21 block: blocks the mouse Kir2.1 inward-rectifier potassium channel; P35561; HEK293-Kir2.1, FluxOR thallium flux fluorescence; hits give low values; B-score at 10 µM; 0.85% of 310,000 active; AID 1672;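 active means fluorescence ratio B-score at or below minus 3 SD of library scores, with starting-brightness B-score within 2 SD, cut at about -4.2 in these data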;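 further: channel flux triggered by added potassium and thallium sulfate stimulus; B-score of peak minus minimum fluorescence over baseline after thallium stimulus; more negative B-score means stronger Kir2.1 block with less thallium influx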
KCNQ1 act: potentiates or activates the human KCNQ1 potassium channel. P51787. CHO-K1 KCNQ1, thallium flux FluxOR fluorescence; hits give high values. B-score at 10 µM. 0.35% of 310,000 active;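 active means fluorescence ratio B-score, a plate-corrected score, at least three library SD, with initial intensity B-score within 5 SD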
Target sequence (P51787 whole entry, looked up): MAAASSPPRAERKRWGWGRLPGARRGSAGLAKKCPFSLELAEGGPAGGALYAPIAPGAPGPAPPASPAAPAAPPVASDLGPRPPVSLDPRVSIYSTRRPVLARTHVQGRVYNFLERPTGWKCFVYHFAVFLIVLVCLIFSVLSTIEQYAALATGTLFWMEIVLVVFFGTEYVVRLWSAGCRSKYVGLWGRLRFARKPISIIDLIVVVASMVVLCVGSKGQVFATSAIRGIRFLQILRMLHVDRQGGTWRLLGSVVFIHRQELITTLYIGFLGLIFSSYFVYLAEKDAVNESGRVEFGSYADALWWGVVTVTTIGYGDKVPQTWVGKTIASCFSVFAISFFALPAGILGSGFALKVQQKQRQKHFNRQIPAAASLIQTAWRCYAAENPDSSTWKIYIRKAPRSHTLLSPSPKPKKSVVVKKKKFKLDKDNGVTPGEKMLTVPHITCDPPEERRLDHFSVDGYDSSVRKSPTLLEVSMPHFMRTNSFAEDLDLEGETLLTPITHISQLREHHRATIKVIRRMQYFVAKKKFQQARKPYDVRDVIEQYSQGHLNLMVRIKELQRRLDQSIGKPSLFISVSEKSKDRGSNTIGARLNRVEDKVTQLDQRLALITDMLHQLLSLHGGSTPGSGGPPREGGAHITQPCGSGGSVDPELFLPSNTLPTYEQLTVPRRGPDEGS
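Assay system: CHO-K1 cells stably expressing KCNQ1. Medium: assay buffer for compound exposure, DMSO matched across wells. Timing: 37 °C overnight plating, 90-min dark dye load, 20-min compound pretreatment. Signal: kinetic FluxOR fluorescence, 10 s baseline plus 110 s post-stimulus.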
hERG protect: shields human hERG channel from block by proarrhythmic agents; CHO-hERG, FluxOR thallium flux, dofetilide IC70 present; activation (rescue from dofetilide block), less the hit threshold, % at 10 µM; 0.51% of 310,000 active; Q12809;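 active means activation above the mean of controls blocked by dofetilide plus 5 SD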;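 further: thallium influx through hERG after potassium depolarization seen as dye fluorescence rise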
KCNQ1 block: inhibitors of human KCNQ1 potassium channel | P51787 | CHO-K1 KCNQ1, FluxOR thallium flux fluorescence; hits give high values | B-score at 10 µM | 1.3% of 310,000 active | AID 2642;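 active means compounds whose thallium flux B-score, printed positive for inhibition, exceeds three library SD while starting fluorescence stays within three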;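 further: channel opened by potassium depolarization with thallium stimulus after 20 min compound exposure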
KCNK9 block conf: human KCNK9 inhibitor confirmation; shares compounds with KCNK9 block; HEK293 KCNK9 cells, FluxOR thallium flux fluorescence; inhibition, % at 10 µM; 43% of 4,900 active;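 active means thallium signal inhibited by more than 5 SD of the compound-free buffer control wells, on both duplicate plates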;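 further: 0% = assay buffer control wells without compound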
Kir2-1 spec: mouse Kir2.1 off-target activity of KCNK9 modulators | shares compounds with KCNK9 block | Kir2.1 cells, FluxOR thallium flux fluorescence | inhibition, % at 10 µM | 4% of 4,900 active;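 active means thallium signal drop more than 5 SD beyond the mean of the no-compound control wells, seen in both duplicate plates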;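 further: signal is fluorescence rise after thallium addition divided by baseline fluorescence; plate controls were assay buffer only for no effect and full block by chlorpromazine control for full effect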
KCNK9 uninduced: second counter-screen for KCNK9 modulators: effect in non-induced cells; inhibition, % at 10 µM; AID 492997; shares compounds with KCNK9 block; 40% of 4,900 active; non-induced KCNK9-HEK293, FluxOR thallium flux;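 active means thallium signal drop beyond 5 SD of the untreated control mean, on both duplicate plates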;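 further: plate controls were buffer only IC0 wells for no effect and SID17386958 at its maximal inhibitory level for full effect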
Starred values were filed as active, the others as inactive; i = inactive; x = not tested or not shown. The list is not random: actives were taken first. Their share in the collection is about 3.8%.

SMILES | KCNK3 block | KCNK9 block | Kir21 block | KCNQ1 act | hERG protect | KCNQ1 block | KCNK9 block conf | Kir2-1 spec | KCNK9 uninduced
NC(=S)N=Nc1c(O)n(CCCl)c2ccccc12 | i | i | -0.56 | i | -5.1 | i | x | x | x
Clc1ccc(-c2nnsc2SCc2ccccc2)cc1 | i | -10.6* | 0.03 | i | -8.4 | i | i | i | 44.0%*
CCOc1ccc(CCNC(=O)CSc2nn(-c3ccc(C)c(Cl)c3)c(=S)s2)cc1OCC | i | i | 0.22 | i | -11.6 | i | i | i | i
COCCn1c(SCC#N)nnc1-c1ccc([N+](=O)[O-])cc1 | i | i | 1.84 | i | -6.0 | i | x | x | x
Brc1ccc(CSc2nnc(-c3ccccn3)n2Cc2ccco2)cc1 | i | -16.3* | -1.97 | i | -15.6 | i | 43.5%* | i | 41.0%*
COc1ccc(CNC(=O)c2cccc(NC(=O)CC3SC(N4CCCCC4)=NC3=O)c2)cc1 (centres undefined) | i | x | x | x | x | x | x | x | x
COc1cccc(NC(=S)N(CCN(C)C)Cc2cccs2)c1 | i | i | 1.43 | i | -0.5 | i | x | x | x
O=C(CSc1ccccn1)NC1CCCC1 | x | i | -3.06 | i | -3.4 | i | x | x | x
O=C(COC(=O)c1cccc(S(=O)(=O)N2CCc3ccccc3C2)c1)NCc1ccco1 | i | i | 0.31 | i | -7.3 | i | x | x | x
CC(C)COc1ccc(C(=O)Nc2cc(S(=O)(=O)N3CCOCC3)ccc2N2CCCC2)cc1 | i | x | x | x | x | x | x | x | x
Cc1cc(C)nc(SCc2nnc(SCc3ccccc3Cl)o2)n1 | i | -8.45* | -2.01 | i | -12.1 | i | 47.0%* | i | i
Cc1ccc(OCCC(=O)N(CC(=O)Nc2ccccc2C(F)(F)F)Cc2ccco2)cc1 | i | i | -3.13 | i | -5.5 | i | x | x | x
COc1ccc(CCNC(=O)C(=O)NCC2OCCN2S(=O)(=O)c2ccccc2)cc1 (centres undefined) | i | i | 0.84 | i | -12.4 | i | x | x | x
COc1ccc(C)cc1N(C(=O)c1ccccc1)c1nc2ccccc2s1 | i | -10.4* | 0.07 | i | -4.4 | i | 41.5%* | i | 32.0%*
C/C(=N\NC(=O)c1ccccc1O)C1C(=O)c2ccccc2C1=O | i | i | 0.93 | i | -30.9 | 11* | i | i | 24.5%*
CCCNC(=O)c1ccccc1SCc1c(C)noc1C | i | i | 0.36 | i | -3.2 | i | x | x | x
O=S(=O)(c1ccc2ccccc2c1)N1CCc2ccccc21 | i | i | 1.06 | i | -5.5 | i | x | x | x
O=C(Nc1cccc(S(=O)(=O)N2CCCCC2)c1)c1ccco1 | i | x | x | x | x | x | x | x | x
N#Cc1c(NC(=O)C(=O)NCCCN2CCOCC2)sc2c1CCC2 | i | i | -0.97 | i | -11.4 | i | x | x | x
O=C(O)CN1C(=O)/C(=C\c2cc(Br)ccc2OCc2ccc(Cl)cc2Cl)SC1=S | i | i | 1.07 | i | -12.8 | i | x | x | x
O=C(NCCCN1CCOCC1)c1sc2cc([N+](=O)[O-])ccc2c1Cl | i | i | -1.87 | i | 3.8 | i | i | i | i
O=Cc1cc(N=Nc2cccc(C(=O)O)c2)ccc1O | i | i | 1.45 | i | -17.1 | i | x | x | x
COc1ccc(Br)cc1CN(C)C(=O)CNC(=O)c1ccc2ccccc2c1 | i | i | -1.09 | i | -10.1 | i | x | x | x
Cc1ccc(S(=O)(=O)N/N=C/c2ccc(OS(=O)(=O)c3ccc(C)c([N+](=O)[O-])c3)cc2)cc1 | i | i | -2.73 | i | -10.3 | i | i | i | i
COc1ccc(-c2csc(NC(=S)NC(=O)c3cc4ccccc4o3)n2)cc1Br | i | i | 1.18 | i | -0.3 | i | x | x | x
SMILES | KCNK3 block | KCNK9 block | Kir21 block | KCNQ1 act | hERG protect | KCNQ1 block | KCNK9 block conf | Kir2-1 spec | KCNK9 uninduced
CN(C)CCCN(C(=O)c1ccc([N+](=O)[O-])s1)c1nc2cc3c(cc2s1)OCCO3 | i | i | 0.25 | i | -17.2 | i | x | x | x
C=CCNC(=S)NNC(=O)c1ccc([N+](=O)[O-])cc1 | i | i | -0.56 | i | -0.5 | i | x | x | x
Cc1ccccc1NC(=O)c1cccc2c1C(=O)N(C1CCCCC1)C2 | i | i | -1.04 | i | -8.8 | i | x | x | x
Cc1ccc2nc(-c3cccc(S(=O)(=O)N4CC(C)OC(C)C4)c3)cn2c1 (centres undefined) | i | i | 0.92 | i | -10.2 | i | x | x | x
O=S(=O)(c1ccccc1Oc1ccc(Cl)cc1Cl)N1CCCCC1 | i | -9.92* | 0.49 | i | -8.0 | i | 45.0%* | i | i
O=C(NCC(=O)N(Cc1ccccc1)C(C(=O)NC1CCCCC1)c1ccco1)c1ccco1 (centres undefined) | i | i | -0.35 | i | -13.1 | i | x | x | x
O=C1c2ccccc2C(Nc2ccc(Cl)cn2)N1c1ccccn1 (centres undefined) | i | -9.75* | -0.09 | i | -8.4 | i | 37.0%* | i | i
Cc1cc(Cl)ccc1OC(C)C(=O)N1CCCN(C(=O)C(C)Oc2ccc(Cl)cc2C)CC1 (centres undefined) | i | -15.1* | 1.03 | i | -6.2 | i | 58.0%* | i | 29.5%*
CCOc1ccccc1NC(=O)n1ncc2c(C)cccc21 | i | -13.3* | -2.16 | i | -12.0 | i | i | i | 39.5%*
O=C(Nc1ccc(NC(=O)C2CC2)cn1)c1ccccc1 | i | i | -1.32 | i | -5.8 | i | x | x | x
O=C(O)CN1C(=O)/C(=C\c2cccc(OCc3ccccc3F)c2)SC1=S | i | i | 0.47 | i | -8.6 | i | i | i | i
CC(=O)c1ccc(NC(=S)Nc2ccn(Cc3ccc(Br)cc3)n2)cc1 | i | i | 1.19 | i | 3.7 | i | x | x | x
Cc1ccc(C)c(N2CCN(CC3CC=CCC3)CC2)c1 (centres undefined) | i | i | -0.2 | i | 4.5 | i | i | i | i
CC(=O)N1CCCc2cc(S(=O)(=O)N3CCCC(C(=O)N4CCN(c5cc(C)ccc5C)CC4)C3)ccc21 (centres undefined) | i | i | -1.6 | i | -16.4 | i | i | i | i
Cc1cccc(NC(=S)NC(=O)c2ccc(-c3ccccc3)cc2)n1 | i | -11.4* | -0.18 | i | -9.8 | i | i | i | i
